According to publication PMC4832564 (Amyloid : the international journal of experimental and …, 2015):
Read-outs that look alike come from different tables or passages of the source. Each block holds one molecule with its values, some of them ahead of it. Where no end group is shown, it is not given here.

Assays:
[1] = mouse, in vivo, iv
systemic AA amyloid = assay type: in vivo, mouse; details: mice with systemic visceral AA amyloidosis, 2 h post-injection iv; triplicate
[2] = tested on: synthetic rVλ6Wil fibrils; assay type: binding, human; details: for % bound relative to no inhibitor: 50 μg rVλ6Wil fibrils, mean of duplicate experiments
In short: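 ¹²⁵I-p5 or ¹²⁵I-RAGE VC1 (chloramine T iodination) pre-incubated 30 min RT with AGE-BSA, BSA, enoxaparin or E. coli-expressed human S100B (100, 4 or 1 μM). 50 μg fibrils from E. coli-made rVλ6Wil then added in PBS/0.05% tween 20 (S100B: TBS with 1 mM CaCl₂) and rotated 1 h RT. Spun twice at 16 000 × g, 10 min each. Pellet and supernatant gamma-counted; % bound relative to no inhibitor; mean of duplicate experiments.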

[3] = molecular target: Synthetic amyloid fibrils of the recombinant λ6 variable domain from patient Wil (rVλ6Wil) (human); test: co-sedimentation
[4] = molecular target: Synthetic amyloid fibrils of human islet amyloid polypeptide (IAPP) (human) (UniProt P10997); test: co-sedimentation
Synthetic amyloid fibrils of human islet amyloid polypeptide (IAPP) (human), sequence (P10997 34-70): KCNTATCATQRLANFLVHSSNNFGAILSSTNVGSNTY

[5] = tested on: heparin and synthetic amyloid fibrils; details: cited from earlier work
[6] = molecular target: Synthetic amyloid fibrils of Aβ(1–40); test: co-sedimentation
[7] = molecular target: Synthetic amyloid fibrils of the recombinant λ6 variable domain from patient Wil (rVλ6Wil) (human); test: co-sedimentation; remark: listed apart in the source

Molecule: 99mTc-p5: peptide p5 radiolabeled with 99mTc (CGGYSKAQKAQAKQAKQAQKAQKAQAKQAKQ; also: 99mTc radiolabel)
T:M ratio, Heart [1]: 2.75
T:M ratio, L. Kidney [1]: 659.97
T:M ratio, Liver [1]: 12.44
T:M ratio, Low. Intestine [1]: 14.55
T:M ratio, Muscle [1]: 1.00
T:M ratio, Pancreas [1]: 3.92
T:M ratio, R. Kidney [1]: 711.82
T:M ratio, Spleen [1]: 4.65
T:M ratio, Stomach [1]: 9.62
T:M ratio, Up. Intestine [1]: 8.88
distribution of radiotracer by SPECT/CT in AA mice (systemic AA amyloid): coincident retention of both radiotracers in the amyloid-laden liver and spleen

Molecule: 125I-p5: peptide p5 radioiodinated with 125I (CGGYSKAQKAQAKQAKQAQKAQKAQAKQAKQ; also: 125I radiolabel)
% bound relative to no inhibitor ([2]; PBS): 100.0%
% bound relative to no inhibitor ([2]; TBS with 1 mM CaCl2): 76.5%

Molecule: GGGYSRAQRAQARQARQAQRAQRAQARQARQ [p5R]
affinity relative to p5 [5]: higher affinity for both heparin and synthetic amyloid fibrils

Molecule: CGGYSKAQKAQAKQAKQAQKAQKAQAKQAKQ (not fully specified; also: 99mTc-labeled in imaging studies) [Peptide p5]
% bound to the fibril pellet [6]: > 50%
% bound relative to no inhibitor (no inhibitor, PBS) [7]: 100%
% bound relative to no inhibitor (no inhibitor, TBS with 1 mM CaCl2) [7]: 76.5%
% bound relative to no inhibitor, with 4 μM enoxaparin [7]: 97.6%
% bound relative to no inhibitor, with 100 μM enoxaparin [7]: 87.4%
% bound to the fibril pellet [7]: > 50%

Now from value to molecule:

decrease in binding to fibrils on addition of BSA ([2]; 125I-labelled, BSA added (100 μM in Table 1)): ~ 30%
decrease in binding with the synthetic amyloid fibrils ([2]; 125I-labelled, Enoxaparin 100 μM): 13%
decrease in binding to fibrils on addition of S100B ([2]; 125I-labelled, human recombinant S100B, in the presence of 1 mM CaCl2): 20%
reduction of reactivity with rVλ6Wil fibrils ([2]; 125I-labelled, pre-incubation with AGE-BSA at 100 μM): ~ 90%
Molecule: CGGYSKAQKAQAKQAKQAQKAQKAQAKQAKQ [p5]

% bound relative to no inhibitor (no inhibitor, PBS) [3]: 100%
% bound relative to no inhibitor (no inhibitor, TBS with 1 mM CaCl2) [3]: 102%
% bound relative to no inhibitor, with 4 μM enoxaparin [3]: 102%
% bound relative to no inhibitor, with 100 μM enoxaparin [3]: 94%
% reduction of ^125I-p5R binding to IAPP fibrils [4]: 70%
% reduction of ^125I-p5 binding to IAPP fibrils [4]: 90%
Molecule: Recombinant human RAGE VC1 (soluble recombinant variable and constant-1 domains of RAGE) (domain or fragment)

% bound to the fibril pellet [6]: > 50%
% bound to the fibril pellet [7]: > 50%
Molecule: GGGYSRAQRAQARQARQAQRAQRAQARQARQ (also: radioiodinated (125I, chloramine T)) [Peptide p5R]
